Source: the RNAGym collection of RNA variant scans (doi:10.1126/science.aae0568)
Fewer inactive variants are shown than the library holds.

B1: tRNA (parent)
chain: GUUCCGUUGGCGUAAUGGUAACGCGUCUCCCUCCUAAGGAGAAGACUGCGGGUUCGAGUCCCGUACGGAACG

Variants of: B1
Test: yeast fitness relative to wild type (ratio to wild type); higher = fitter; tRNA-Arg(CCU), competitive growth, 37 C, YPD
How it was run: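 Gene amplicons from the start population and from each of six end populations were read by 100-nucleotide paired-end sequencing. Those end populations came from pooled Saccharomyces cerevisiae strains carrying tRNA-Arg(CCU) gene variants at the native locus, competed in YPD at 37°C for 24 hours. Fitness relative to wild type was worked out from changes in genotype frequencies. Genotypes needed ≥ 100 starting reads, and estimates < 0.5 were set to 0.5.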
For GUUCCGUUGGCGUGAUGGUAACGCGUGUCCCUCCUAAGGAGAAGACUGCGGGUUCGAGUCUCGUACGGAACG [A14G C27G C61U], the yeast fitness was ≤ 0.5.
In the case of GUUCCGUUGGCGUGAUGGUAACGCGUCUCCGUCCUAAGGAGAAGACUGCGGGUUCGAGUCCCGUACGGCACG [A14G C31G A69C], the yeast fitness is reported as 0.652.
With GUUCCGUUGGCGUGAUGGUAACGGGUCUCCCUCCUAAGGAGAAGACUGCGGGUUCGAGUCCCGUCCGGAACG [A14G C24G A65C] the yeast fitness was ≤ 0.5.
Variant GUUCCGUUGGCGUGAUGGUAACGCGUGUCCUUCCUAAGGAGAAGACUGCGGGUUCGAGUCCCGUACGGAACG [A14G C27G C31U] has a yeast fitness of 0.501.
In the case of GUUCCGUUGGCGUGAUGGUAACGCGUCUCACUCGUAAGGAGAAGACUGCGGGUUCGAGUCCUGUACGGAACG [A14G C30A C34G C62U], the yeast fitness is reported as ≤ 0.5.
With GUUCCGUUGGCGUGAUGGUAACGCGUGUCCCUCGUAUGGAGAAGACUGCGGGUUCGAGUCCUGUACGGAACG [A14G C27G C34G A37U C62U] the yeast fitness was ≤ 0.5.
For GUUCCGUUGGCGUGAUGGUAACGCGUCUCCAUCCUAAGGAGAAGAUUGCGGGUUCCAGUCCCGUACGGUACG [A14G C31A C46U G56C A69U], the yeast fitness was ≤ 0.5.
With GUUCCGUUGGCGUGAUGGUAACGCGUCUGCCUCCUAGGGAGAAGACUGCGGGUUCGAGUCCCGUACGGAACG [A14G C29G A37G] the yeast fitness was ≤ 0.5.
With GUUCCGUUGGCGUGAUGGUAACGCGUGUCCAUGCUAAGGAGAAGACUGUGGGUUCGACUCCCGUACGGAACG [A14G C27G C31A C33G C49U G58C] the yeast fitness was ≤ 0.5.
With GUUCCGUUGGCGUGAUGGUAACGCGUCUUCUUUCUAAGGAGAAGACUGCGGGUUCGAGUCCCGUACGGAACG [A14G C29U C31U C33U] the yeast fitness was 0.543.
For GUUCCGUUGGCGUGAUGGUAACGGGUCUCCUUCCUAAGGAGAAGACCGCGGGUUAGAGUCCCGUACGGAACG [A14G C24G C31U U47C C55A], the yeast fitness was ≤ 0.5.
For GUUCCGUUGGCGUGAUGGUAACGCGUAUCCCUCCUAAGGAGAAGACUGCGGGUGCGAGUCCCGUACGCAACG [A14G C27A U54G G68C], the yeast fitness was ≤ 0.5.
With GUUCCGUUGGCGUGAUGGUAACGCGUCUCGCUCCUAAGGAGAAGACUGCGGGUUCGGGUCCCGUACGGAACG [A14G C30G A57G] the yeast fitness was ≤ 0.5.
With GUUCCGUUGGCGUGAUGGUAACGCGUCUCACUCCUAAGGAGAAGACUGCAAGUUCGAGUCCCGUACGGGACG [A14G C30A G50A G51A A69G] the yeast fitness was ≤ 0.5.
GUUCCGUUGGCGUGAUGGUAACGCGUCUGCCUCCUAAGGAGAAGACUGCGGGUUCGAGUCCUGUACGGAACG [A14G C29G C62U] showed a yeast fitness of 0.573.
Work on GUUCCGUUGGCGUGAUGGUAACGGGUCUCCCUCCUAAGGAGCAGACUGCGGGUUCGAGUCCCGUACGGAACG [A14G C24G A42C] yielded a yeast fitness of 0.512.
In the case of GUUCCGUUGGCGUGAUGGUAACGUGUCUCCCUCCUAAGGAGAAGACUGCGGGUUCGAGUCCCGUCCGGAACG [A14G C24U A65C], the yeast fitness is reported as 0.542.
With GUUCCGUUGGCGUGAUGGUAACGCGUCUCCGUUCUAACGAGAAGACUGCGGGUUCGACUCCCGUAGGGAACG [A14G C31G C33U G38C G58C C66G] the yeast fitness was ≤ 0.5.
For GUUCCGUUGGCGUGAUGGUAACGCGUCUUCCUCCUAAGGAGAAGACUGCGGGUUCGAGUCCCGUGCGGAACG [A14G C29U A65G], the yeast fitness was 0.555.
In the case of GUUCCGUUGGCGUGAUGGUAACGAAUCUCCAUCCUAAGGAGAAGACUGCGGGUUCGAGUCCCGUACGGAACG [A14G C24A G25A C31A], the yeast fitness is reported as ≤ 0.5.
In the case of GUUCCGUUGGCGUGAUGGUAACGCGUCUUCCUCCUAAGGAGAAGACUGCGGGUUCGCGUCCCGUACGGAACG [A14G C29U A57C], the yeast fitness is reported as ≤ 0.5.
With GUUCCGUUGGCGUGAUGGUAAUGCGUCUCCCUCUUAAGGAGAAGACUGCGCGUUCGAAUCCCGUACGGAACG [A14G C22U C34U G51C G58A] the yeast fitness was ≤ 0.5.
With GUUCCGUUGGCGUGAUGGUAACGUGUCUCCCUCCUAAGGAGAAGACUGCGGGUUCGAGUCCCGUACCGAACG [A14G C24U G67C] the yeast fitness was 0.54.
For GUUCCGUUGGCGUGAUGGUAAGGCGUCUCCCUCCCAAGGAGAAGACUGCGGGUUCGCGUCCCGUACGGAACG [A14G C22G U35C A57C], the yeast fitness was ≤ 0.5.
With GUUCCGUUGGCGUGAUGGUAACGUGUCUCCCUCCUAAGGAGCAGACUGCAGGUUCGAGUCCCGUACGGAACG [A14G C24U A42C G50A] the yeast fitness was ≤ 0.5.
In the case of GUUCCGUUGGCGUGAUGGUAAUGCGUCUCCCUCCUAAGGAGAAGACUGAGGGUUCGAGUCCCGUACGGAACG [A14G C22U C49A], the yeast fitness is reported as ≤ 0.5.
With GUUCCGUUGGCGUGAUGGUAACGAGUCUCCCUCGUAACGAGAAGACUGCGGGUUCGAGUCCCGUACGGAACG [A14G C24A C34G G38C] the yeast fitness was ≤ 0.5.
GUUCCGUUGGCGUGAUGGUAAUGCGUCUCCCUCCUAAGGAGAAGACUGCGGGUUCGAGUCCCGUACGGAACG [A14G C22U] gave a yeast fitness of 0.783.
With GUUCCGUUGGCGUGAUGGUAACGUGGCUCCCUCCUAAGGAGAAGACUGCGGGUUCGAGUCCCGUACGGAACG [A14G C24U U26G] the yeast fitness was ≤ 0.5.
For GUUCCGUUGGCGUGAUGGUAAUGCGUCUGCCUGCUAGGGAGAAGACUGCGGGUUCGAGUCCCGUACGGAACG [A14G C22U C29G C33G A37G], the yeast fitness was ≤ 0.5.
In the case of GUUCCGUUGGCGUGAUGGUAACGCGUGUCCCUCGUAUGGAGAAGACUGCGGGUUCGAGUCGCGUACGGAACG [A14G C27G C34G A37U C61G], the yeast fitness is reported as ≤ 0.5.
In the case of GUUCCGUUGGCGUGAUGGUAACGCGUGUCCCUCGUAUGGAGAAGACUGCGGGUUCGAGUCCCGAACGGACCG [A14G C27G C34G A37U U64A A70C], the yeast fitness is reported as 0.522.
In the case of GUUCCGUUGGCGUGAUGGUAACGGGUCUCCCUCCUAAGGGGAAGACUGCGGGAUCGAGUCCCGUACGCAACG [A14G C24G A40G U53A G68C], the yeast fitness is reported as ≤ 0.5.
With GUUCCGUUGGCGUGAUGGUAACGUGUCUCCCUCCUAAGGAGAAGACUGCGGGUUCGAGUCCCCUACGGAACG [A14G C24U G63C] the yeast fitness was ≤ 0.5.
In the case of GUUCCGUUGGCGUGAUGGUAACGUGUCUCCCUCCUAAGGAGAAGACUGCGGGUUCGAGUCCCGUACGGAACG [A14G C24U], the yeast fitness is reported as 0.784.
Work on GUUCCGUUGGCGUGAUGGUAACGCGUCUCCAUCCUAAGGAGAAGACUGCGGGUUCGAGUCCCGUACGGAACG [A14G C31A] yielded a yeast fitness of 0.752.
In the case of GUUCCGUUGGCGUGAUGGUAACGCGUCUCUCUCCUAAGGAGGAGACUGCGGGUUCGUGUCCCGUACGGAACG [A14G C30U A42G A57U], the yeast fitness is reported as ≤ 0.5.
